Data as given in BindingDB's records for doi:10.1021/jm00037a004 (Research Biochemicals International, 1994).

These compounds were tested against Sodium-dependent dopamine transporter (Rattus norvegicus, UniProt P23977) (assay: Binding affinity for dopamine transporters in rat brain tissue.).
In short: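 Crude membrane fraction from rat corpus striatum homogenate. Nonspecific binding defined with 30 μM methylphenidate. Each agent tested at six concentrations in duplicate. Concentration-inhibition curves computer-fit for IC50 ± SEM, converted to Ki = IC50/(1 + [L/Kd]).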

Chain of Sodium-dependent dopamine transporter (P23977 whole entry): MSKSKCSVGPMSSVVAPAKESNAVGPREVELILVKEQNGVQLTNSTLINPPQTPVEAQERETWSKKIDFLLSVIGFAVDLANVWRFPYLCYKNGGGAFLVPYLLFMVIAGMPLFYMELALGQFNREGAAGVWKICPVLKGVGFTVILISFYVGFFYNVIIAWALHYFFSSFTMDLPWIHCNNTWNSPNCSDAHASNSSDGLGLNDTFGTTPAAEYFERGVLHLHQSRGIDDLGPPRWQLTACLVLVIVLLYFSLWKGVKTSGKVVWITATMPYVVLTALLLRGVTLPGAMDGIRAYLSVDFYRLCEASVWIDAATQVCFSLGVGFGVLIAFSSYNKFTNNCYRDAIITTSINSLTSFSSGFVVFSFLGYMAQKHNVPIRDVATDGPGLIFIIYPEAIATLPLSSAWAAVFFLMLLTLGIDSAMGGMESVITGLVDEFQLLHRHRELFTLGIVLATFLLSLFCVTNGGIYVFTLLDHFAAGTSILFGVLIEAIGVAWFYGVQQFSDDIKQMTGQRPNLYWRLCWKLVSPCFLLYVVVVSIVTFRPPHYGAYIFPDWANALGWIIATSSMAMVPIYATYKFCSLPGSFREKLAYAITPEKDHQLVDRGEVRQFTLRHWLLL

| Compound | Ki [µM] |
| --- | --- |
| COC(=O)[C@H]1C(c2cc[c]([Sn]([CH3])([CH3])[CH3])cc2)C[C@H]2CCC1N2CCCF (stereo partly drawn) [(2S,5R)-8-(3-Fluoro-propyl)-3-(4-trimethylstannanyl-phenyl)-8-aza-bicyclo[3.2.1]octane-2-carboxylic acid methyl ester] | > 10 |
| CC(C)OC(=O)[C@H]1C(c2cc[c]([Sn]([CH3])([CH3])[CH3])cc2)C[C@H]2CCC1N2CCF (stereo partly drawn) [(2S,5R)-8-(2-Fluoro-ethyl)-3-(4-trimethylstannanyl-phenyl)-8-aza-bicyclo[3.2.1]octane-2-carboxylic acid isopropyl ester] | 1.15 |
| COC(=O)[C@H]1C(c2cc[c]([Sn]([CH3])([CH3])[CH3])cc2)C[C@H]2CCC1N2CCF (stereo partly drawn) [(2S,5R)-8-(2-Fluoro-ethyl)-3-(4-trimethylstannanyl-phenyl)-8-aza-bicyclo[3.2.1]octane-2-carboxylic acid methyl ester] | > 10 |
| CC(C)OC(=O)[C@H]1C(c2cc[c]([Sn]([CH3])([CH3])[CH3])cc2)C[C@H]2CCC1N2CCCF (stereo partly drawn) [(2S,5R)-8-(3-Fluoro-propyl)-3-(4-trimethylstannanyl-phenyl)-8-aza-bicyclo[3.2.1]octane-2-carboxylic acid isopropyl ester] | > 10 |
